Data published in ChEMBL document CHEMBL4371071, “Muscarinic agonist, (±)-quinuclidin-3-yl-(4-fluorophenethyl)(phenyl)carbamate: High affinity, but low subtype selectivity for human M1 - M5 muscarinic acetylcholine receptors” (Bioorg Med Chem Lett, 2019).
Activity calls are given as the source filed them. No cut-off for these calls is given here.

Tests used:
[1] = molecular target: Muscarinic acetylcholine receptor M3 (Homo sapiens, UniProt P20309); conditions: CHO, at 100 µM
[2] = molecular target: T1, Muscarinic acetylcholine receptor M1 (Homo sapiens, UniProt P11229); assay: Displacement of [3H]NMS from human M1 AChR expressed in CHO cell membranes after 1 to 2 hrs by liquid scintillation spectrometry method; format: cell-based
T1 sequence (P11229 whole entry): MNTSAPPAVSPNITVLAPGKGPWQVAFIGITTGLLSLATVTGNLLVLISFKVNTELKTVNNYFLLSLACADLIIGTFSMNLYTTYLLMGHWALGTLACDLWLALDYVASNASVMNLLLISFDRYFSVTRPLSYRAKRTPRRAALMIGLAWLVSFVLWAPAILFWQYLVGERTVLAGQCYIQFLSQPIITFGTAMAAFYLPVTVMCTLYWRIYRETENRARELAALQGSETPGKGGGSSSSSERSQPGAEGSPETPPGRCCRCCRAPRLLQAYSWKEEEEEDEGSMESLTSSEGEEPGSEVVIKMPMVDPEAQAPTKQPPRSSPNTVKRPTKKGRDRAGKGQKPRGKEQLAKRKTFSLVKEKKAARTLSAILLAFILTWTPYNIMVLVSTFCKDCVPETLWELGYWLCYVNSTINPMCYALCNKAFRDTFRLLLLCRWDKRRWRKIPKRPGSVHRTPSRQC

Homo sapiens = species: Homo sapiens; assay: Selectivity ratio of Ki for displacement of [3H]NMS from human M1 AChR expressed in CHO cell membranes to Ki for displacement of [3H]NMS from human M5 AChR expressed in CHO cell membranes
[3] = molecular target: T2, Muscarinic acetylcholine receptor M2 (Homo sapiens) (UniProt P08172); assay: Displacement of [3H]NMS from human M2 AChR expressed in CHO cell membranes at 100 uM after 1 to 2 hrs by liquid scintillation spectrometry method relative to control
T2 sequence (whole entry): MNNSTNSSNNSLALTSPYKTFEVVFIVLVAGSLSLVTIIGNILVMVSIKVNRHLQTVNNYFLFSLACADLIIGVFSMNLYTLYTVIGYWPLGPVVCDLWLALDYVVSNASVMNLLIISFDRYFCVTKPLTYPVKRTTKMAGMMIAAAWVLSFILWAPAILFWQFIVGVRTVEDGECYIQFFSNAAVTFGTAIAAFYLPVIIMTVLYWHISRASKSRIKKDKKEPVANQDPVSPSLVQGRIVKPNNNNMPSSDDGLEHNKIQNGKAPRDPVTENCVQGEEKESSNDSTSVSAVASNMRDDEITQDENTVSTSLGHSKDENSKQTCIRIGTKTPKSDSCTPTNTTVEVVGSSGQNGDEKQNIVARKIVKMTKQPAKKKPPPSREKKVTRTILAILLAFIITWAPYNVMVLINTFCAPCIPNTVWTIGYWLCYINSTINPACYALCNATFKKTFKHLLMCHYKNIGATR
Method in brief: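 CHO membranes expressing the human subtype (20 µg protein/well) with 0.3 nM [3H]NMS and analog (1 nM–100 µM) in 50 mM Tris-HCl pH 7.4, 2 h at 25 °C. Filtered on GF/B, washed, counted by scintillation. IC50 taken from curves to give Ki; three independent experiments in duplicate.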

[4] = molecular target: T3, Muscarinic acetylcholine receptor M2 (Homo sapiens, UniProt P08172); assay: Displacement of [3H]NMS from human M2 AChR expressed in CHO cell membranes after 1 to 2 hrs by liquid scintillation spectrometry method
T3 sequence (P08172 whole entry): T2 sequence (whole entry)
Method in brief: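 CHO membranes expressing the human subtype (20 µg protein/well) with 0.3 nM [3H]NMS and analog (1 nM–100 µM) in 50 mM Tris-HCl pH 7.4, 2 h at 25 °C. […] Filtered on GF/B, washed, counted by scintillation. IC50 taken from curves to give Ki; three independent experiments in duplicate.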

[5] = molecular target: Muscarinic acetylcholine receptor (Rattus norvegicus) (UniProt P08482+P08483+P08485+P08911+P10980); assay: Agonist activity at muscarinic acetylcholine receptor in superfused rat striatal slices assessed as augmentation of oxotremorine-induced [3H]DA release at 1 to 10 uM preincubated for 35 mins in presence of [3H]DA followed by oxotremorine addition and measured after 25 mins in presence of scopolamine by liquid scintillation spectroscopic method
Method in brief: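 Rat striatal slices (500 µm) in Krebs' buffer pH 7.4 at 34 °C for 60 min, with 0.1 µM [3H]DA over the final 30 min. Superfused at 0.6 mL/min with 10 µM nomifensine and 10 µM pargyline; 5-min fractions. Basal outflow taken over 15 min, then test agent 35 min, then 100 µM oxotremorine 25 min. Overflow = summed radioactivity minus basal, by scintillation; n = 4–10.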

Muscarinic acetylcholine receptor M3, sequence (P20309 whole entry, looked up): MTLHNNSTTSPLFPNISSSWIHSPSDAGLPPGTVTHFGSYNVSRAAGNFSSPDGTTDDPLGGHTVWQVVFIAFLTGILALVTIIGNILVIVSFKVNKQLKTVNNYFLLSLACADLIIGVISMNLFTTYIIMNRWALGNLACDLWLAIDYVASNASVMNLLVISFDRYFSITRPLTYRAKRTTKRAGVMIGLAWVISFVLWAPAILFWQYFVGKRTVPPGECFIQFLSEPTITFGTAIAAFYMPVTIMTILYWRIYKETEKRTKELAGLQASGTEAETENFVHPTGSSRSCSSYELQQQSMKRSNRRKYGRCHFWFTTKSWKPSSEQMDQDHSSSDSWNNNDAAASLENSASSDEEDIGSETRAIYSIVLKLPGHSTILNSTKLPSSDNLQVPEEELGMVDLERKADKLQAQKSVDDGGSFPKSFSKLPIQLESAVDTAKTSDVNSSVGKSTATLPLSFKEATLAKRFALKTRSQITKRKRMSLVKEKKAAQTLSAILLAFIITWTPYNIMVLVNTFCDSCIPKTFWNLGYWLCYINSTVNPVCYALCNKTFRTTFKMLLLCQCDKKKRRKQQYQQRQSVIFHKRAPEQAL

Question: For `O=C(OC1CN2CCC1CC2)N(CCc1ccc(F)cc1)c1ccccc1` (racemic), which Imax [1] is on record?
Answer: 100%

Question: And the Ki [2]?
Answer: 2 nM

Question: And the Ratio Ki (Homo sapiens)?
Answer: 1.1

Question: What about the Imax [3] of the same compound?
Answer: 100%

Question: And the Ki [4]?
Answer: 13 nM

Question: What about the Activity [5] of the same compound?
Answer: inactive
